# Measured values taken from ChEMBL document CHEMBL3352171, “Synthesis and biological evaluation of andrographolide analogues as anti-cancer agents” (Eur J Med Chem, 2014).
# Calls of active or inactive are those of the source. The calls are words filed in the database; no cut-off is given here.
# Assays:
# HEK293 [1] = test: Cytotoxicity against HEK293 cells after 48 hrs by MTT assay; type: functional; conditions: Homo sapiens, HEK293, 48 h; read-out: LC50 (the source's name)
# In short: (§1)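 Cells seeded at 10,000 per well and exposed to increasing compound concentrations for 48 h. After a PBS wash, MTT (2.5 mg/mL) was added for 6 h at 37 °C, then detergent (10% NP-40, 4 mM HCl), and absorbance was read at 570 nm. LC50 is the concentration causing 50% cell death. Values are means of three independent experiments.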
# Vero = test: Cytotoxicity against african green monkey Vero cells after 48 hrs by MTT assay; type: cell-based; conditions: chlorocebus sabaeus; in short: as §1
# [2] = Retention time of the compound by HPLC method; type: physicochemical
# MCF7 = test: Cytotoxicity against human MCF7 cells after 48 hrs by MTT assay; type: functional; conditions: MCF7, 48 h, read-out: LC50 (the source's name); in short: as §1
# [3] = Cytotoxicity against human MCF10A cells after 48 hrs by MTT assay; type: cell-based; conditions: mcf-10a; in short: as §1
# HEK293 [4] = test: Increase in caspase-3 expression in HEK293 cells at LC50 level after 48 hrs by immunocytochemistry; type: functional, cell-based; conditions: Homo sapiens
# HEK293 [5] = test: Increase in Bax expression in HEK293 cells at LC50 level after 48 hrs by Western blot method; type: functional, cell-based; conditions: Homo sapiens
# HEK293 [6] = test: Reduction in Bcl-xL expression in HEK293 cells at LC50 level after 48 hrs by Western blot method; type: functional, cell-based; conditions: Homo sapiens
# HEK293 [7] = test: Increase in PARP cleavage in HEK293 cells at LC50 level after 48 hrs by Western blot method; type: functional, cell-based; conditions: Homo sapiens
# HEK293 [8] = test: Increase in p53 expression in HEK293 cells at LC50 level after 48 hrs by Western blot method; type: functional, cell-based; conditions: Homo sapiens
# HEK293 [9] = test: Reduction in NFkappaB expression in HEK293 cells at LC50 level after 48 hrs by Western blot method; type: functional, cell-based; conditions: Homo sapiens
# HEK293 [10] = test: Increase in Bax expression in p53 deficient HEK293 cells at LC50 level after 48 hrs by Western blot method; type: functional, cell-based; conditions: Homo sapiens
# HEK293 [11] = test: Reduction in Bcl-xL expression in p53 deficient HEK293 cells at LC50 level after 48 hrs by Western blot method; type: functional, cell-based; conditions: Homo sapiens
# HEK293 [12] = test: Increase in PARP cleavage in p53 deficient HEK293 cells at LC50 level after 48 hrs by Western blot method; type: functional, cell-based; conditions: Homo sapiens
# HEK293 [13] = test: Increase in p53 expression in p53 deficient HEK293 cells at LC50 level after 48 hrs by Western blot method; type: functional, cell-based; conditions: Homo sapiens
# HEK293 [14] = test: Reduction in NFkappaB expression in p53 deficient HEK293 cells at LC50 level after 48 hrs by Western blot method; type: functional, cell-based; conditions: Homo sapiens
# HEK293 [15] = test: Induction of apoptosis in HEK293 cells assessed as apoptotic nuclei formation at 10 uM after 48 hrs by DAPI staining based fluorescence microscopy; type: functional, cell-based; conditions: Homo sapiens
# HEK293 [16] = test: Induction of cell death in HEK293 cells at 15 to 20 uM after 48 hrs by DAPI staining based fluorescence microscopy; type: functional; conditions: Homo sapiens
# HEK293 [17] = test: Induction of apoptosis in HEK293 cells at 5 to 20 uM after 48 hrs by DAPI staining based fluorescence microscopy; type: functional, cell-based; conditions: Homo sapiens
# HEK293 [18] = test: Induction of apoptosis in HEK293 cells at 5 uM after 48 hrs by propidium iodide staining based flow cytometry (reference value: 24.26 +/- 0.8%); type: functional, Homo sapiens
# HEK293 [19] = test: Induction of apoptosis in HEK293 cells at 10 uM after 48 hrs by propidium iodide staining based flow cytometry (reference value: 24.26 +/- 0.8%); type: functional, Homo sapiens
# HEK293 [20] = test: Induction of apoptosis in HEK293 cells at 15 uM after 48 hrs by propidium iodide staining based flow cytometry (reference value: 24.26 +/- 0.8%); type: functional, Homo sapiens
# HEK293 [21] = test: Induction of apoptosis in HEK293 cells at 20 uM after 48 hrs by propidium iodide staining based flow cytometry (reference value: 24.26 +/- 0.8%); type: functional, Homo sapiens
# HEK293 [22] = test: Induction of cell cycle arrest in HEK293 cells assessed as accumulation at G1 phase at 5 uM after 48 hrs by propidium iodide staining based flow cytometry (reference value: 53.21 +/- 0.8%); type: functional, Homo sapiens
# HEK293 [23] = test: Induction of cell cycle arrest in HEK293 cells assessed as accumulation at G1 phase at 10 uM after 48 hrs by propidium iodide staining based flow cytometry (reference value: 53.21 +/- 0.8%); type: functional, Homo sapiens
# HEK293 [24] = test: Induction of cell cycle arrest in HEK293 cells assessed as accumulation at G1 phase at 15 uM after 48 hrs by propidium iodide staining based flow cytometry (reference value: 53.21 +/- 0.8%); type: functional, Homo sapiens
# HEK293 [25] = test: Induction of cell cycle arrest in HEK293 cells assessed as accumulation at G1 phase at 20 uM after 48 hrs by propidium iodide staining based flow cytometry (reference value: 53.21 +/- 0.8%); type: functional, Homo sapiens
# HEK293 [26] = test: Induction of cell cycle arrest in HEK293 cells assessed as accumulation at S phase at 5 uM after 48 hrs by propidium iodide staining based flow cytometry (reference value: 19.9 +/- 0.5%); type: functional, Homo sapiens
# HEK293 [27] = test: Induction of cell cycle arrest in HEK293 cells assessed as accumulation at S phase at 10 uM after 48 hrs by propidium iodide staining based flow cytometry (reference value: 19.9 +/- 0.5%); type: functional, Homo sapiens
# HEK293 [28] = test: Induction of cell cycle arrest in HEK293 cells assessed as accumulation at S phase at 15 uM after 48 hrs by propidium iodide staining based flow cytometry (reference value: 19.9 +/- 0.5%); type: functional, Homo sapiens
# HEK293 [29] = test: Induction of cell cycle arrest in HEK293 cells assessed as accumulation at S phase at 20 uM after 48 hrs by propidium iodide staining based flow cytometry (reference value: 19.9 +/- 0.5%); type: functional, Homo sapiens
# HEK293 [30] = test: Induction of cell cycle arrest in HEK293 cells assessed as accumulation at G2/M phase at 5 uM after 48 hrs by propidium iodide staining based flow cytometry (reference value: 2.63 +/- 0.7%); type: functional, Homo sapiens
# HEK293 [31] = test: Induction of cell cycle arrest in HEK293 cells assessed as accumulation at G2/M phase at 10 uM after 48 hrs by propidium iodide staining based flow cytometry (reference value: 2.63 +/- 0.7%); type: functional, Homo sapiens
# HEK293 [32] = test: Induction of cell cycle arrest in HEK293 cells assessed as accumulation at G2/M phase at 15 uM after 48 hrs by propidium iodide staining based flow cytometry (reference value: 2.63 +/- 0.7%); type: functional, Homo sapiens
# HEK293 [33] = test: Induction of cell cycle arrest in HEK293 cells assessed as accumulation at G2/M phase at 20 uM after 48 hrs by propidium iodide staining based flow cytometry (reference value: 2.63 +/- 0.7%); type: functional, Homo sapiens
# HEK293 [34] = test: Induction of apoptosis in HEK293 cells at 20 uM after 48 hrs by propidium iodide staining based flow cytometry relative to untreated control; type: functional, Homo sapiens
# [35] = biological target: T1, Nuclear factor NF-kappa-B complex (Homo sapiens) (UniProt Q00653+P19838+Q04206); test: Inhibition of NFkappaB (unknown origin) expressed in HEK293 cells assessed as reduction in transcriptional activity after 48 hrs by luciferase reporter gene assay; type: cell-based
# In short: (§2)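 HEK-293 at 70% confluence transfected by calcium phosphate with NF-kB luciferase ([…]) and b-Gal ([…]) plasmids, 6–8 h, then fresh serum medium 12 h; treated 48 h, lysed, luciferase read and normalized to b-galactosidase. Three independent experiments.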
# [36] = biological target: T1, Nuclear factor NF-kappa-B complex (Homo sapiens); test: Inhibition of NFkappaB (unknown origin) expressed in HEK293 cells assessed as reduction in transcriptional activity at 10 uM after 48 hrs by luciferase reporter gene assay; type: cell-based; in short: as §2
# [37] = Binding affinity to GC-28 DNA (unknown origin) minor groove by DAPI staining based spectrophotometry
# In short: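 DAPI–DNA complex fluorescence read at 460 nm emission band; test compound added to the preformed complex and loss of fluorescence followed.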
# T1 sequence (P19838 whole entry, looked up): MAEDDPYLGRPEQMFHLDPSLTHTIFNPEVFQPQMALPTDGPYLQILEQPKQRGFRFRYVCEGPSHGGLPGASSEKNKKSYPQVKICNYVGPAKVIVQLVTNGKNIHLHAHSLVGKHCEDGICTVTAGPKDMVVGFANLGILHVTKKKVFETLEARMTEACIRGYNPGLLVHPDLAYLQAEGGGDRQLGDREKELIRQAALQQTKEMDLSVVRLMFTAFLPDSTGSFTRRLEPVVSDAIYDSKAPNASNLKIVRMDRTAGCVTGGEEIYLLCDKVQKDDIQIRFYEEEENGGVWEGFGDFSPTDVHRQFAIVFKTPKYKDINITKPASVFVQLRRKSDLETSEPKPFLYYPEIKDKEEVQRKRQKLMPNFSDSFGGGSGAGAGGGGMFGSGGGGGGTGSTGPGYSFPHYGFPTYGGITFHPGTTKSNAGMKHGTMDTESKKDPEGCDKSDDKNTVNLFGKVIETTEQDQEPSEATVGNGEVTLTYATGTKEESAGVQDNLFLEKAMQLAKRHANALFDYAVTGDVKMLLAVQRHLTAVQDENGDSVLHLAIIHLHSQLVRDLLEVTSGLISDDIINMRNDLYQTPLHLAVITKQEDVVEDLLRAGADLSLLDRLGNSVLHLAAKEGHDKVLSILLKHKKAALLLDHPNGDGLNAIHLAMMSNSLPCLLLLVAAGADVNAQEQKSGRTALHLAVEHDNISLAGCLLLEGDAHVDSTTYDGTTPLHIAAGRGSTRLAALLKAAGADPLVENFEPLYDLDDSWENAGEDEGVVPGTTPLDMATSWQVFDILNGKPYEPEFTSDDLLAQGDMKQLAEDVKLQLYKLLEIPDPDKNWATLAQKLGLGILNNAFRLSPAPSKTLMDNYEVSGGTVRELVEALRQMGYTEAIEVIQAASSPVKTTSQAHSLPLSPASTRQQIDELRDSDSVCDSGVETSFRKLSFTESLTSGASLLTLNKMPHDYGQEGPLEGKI
# T1 sequence (Q00653 whole entry, looked up): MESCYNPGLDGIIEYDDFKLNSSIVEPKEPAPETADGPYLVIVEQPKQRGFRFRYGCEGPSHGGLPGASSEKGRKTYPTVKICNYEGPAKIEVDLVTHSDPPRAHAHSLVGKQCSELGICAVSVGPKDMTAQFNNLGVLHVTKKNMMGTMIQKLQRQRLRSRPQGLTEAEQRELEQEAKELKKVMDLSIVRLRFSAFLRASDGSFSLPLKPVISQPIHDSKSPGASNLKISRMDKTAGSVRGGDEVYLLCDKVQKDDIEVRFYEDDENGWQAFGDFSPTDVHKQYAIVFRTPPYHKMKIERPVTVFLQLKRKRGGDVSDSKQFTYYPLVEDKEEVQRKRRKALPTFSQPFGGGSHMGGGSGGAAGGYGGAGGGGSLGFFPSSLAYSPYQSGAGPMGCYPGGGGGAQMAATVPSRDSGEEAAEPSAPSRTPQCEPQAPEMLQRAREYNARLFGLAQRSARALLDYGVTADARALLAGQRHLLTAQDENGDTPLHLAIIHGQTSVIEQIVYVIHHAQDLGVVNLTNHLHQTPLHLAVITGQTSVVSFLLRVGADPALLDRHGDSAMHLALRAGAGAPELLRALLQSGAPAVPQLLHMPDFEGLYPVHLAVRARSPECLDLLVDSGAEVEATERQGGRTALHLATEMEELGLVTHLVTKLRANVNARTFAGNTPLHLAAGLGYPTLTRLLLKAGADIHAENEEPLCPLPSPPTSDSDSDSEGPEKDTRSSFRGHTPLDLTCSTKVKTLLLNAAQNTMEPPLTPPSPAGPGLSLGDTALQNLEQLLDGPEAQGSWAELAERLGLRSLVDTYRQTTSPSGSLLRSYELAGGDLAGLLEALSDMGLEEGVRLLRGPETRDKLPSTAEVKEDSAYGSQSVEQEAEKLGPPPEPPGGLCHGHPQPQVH
# T1 sequence (Q04206 whole entry, looked up): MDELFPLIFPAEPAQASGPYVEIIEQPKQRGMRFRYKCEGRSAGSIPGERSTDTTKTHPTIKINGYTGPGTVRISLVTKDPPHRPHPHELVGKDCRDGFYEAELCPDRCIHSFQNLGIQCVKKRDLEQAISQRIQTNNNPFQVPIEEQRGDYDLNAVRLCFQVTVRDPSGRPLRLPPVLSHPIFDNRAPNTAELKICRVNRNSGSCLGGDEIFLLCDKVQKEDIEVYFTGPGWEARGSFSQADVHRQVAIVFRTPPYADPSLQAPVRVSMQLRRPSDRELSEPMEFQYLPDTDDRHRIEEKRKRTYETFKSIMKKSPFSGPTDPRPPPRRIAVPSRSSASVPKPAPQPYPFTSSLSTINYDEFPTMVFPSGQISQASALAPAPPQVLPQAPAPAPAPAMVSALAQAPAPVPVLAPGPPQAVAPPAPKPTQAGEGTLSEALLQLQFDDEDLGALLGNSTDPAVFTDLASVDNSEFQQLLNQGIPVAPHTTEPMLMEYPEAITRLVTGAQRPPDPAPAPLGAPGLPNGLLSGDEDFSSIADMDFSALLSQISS
smiles,measurement,setting,value
C=C1CC[C@@H]2[C@]3(C)COC(C)(C)O[C@@H]3CC[C@@]2(C)[C@@H]1C/C=C1/C(=O)OC[C@H]1OC(=O)CI,CC50,HEK293 [1],20 µM
same,LC50,Vero,48 µM
O=c1[nH]cc(F)c(=O)[nH]1 [FLUOROURACIL],CC50,HEK293 [1],25 µM
C[C@]1(CO)[C@H]2CC[C@]3(CO3)[C@@H](C/C=C3/C(=O)OC[C@H]3OC(=O)CBr)[C@]2(C)CC[C@H]1O,CC50,HEK293 [1],24 µM
same,LC50,Vero,32 µM
same,Retention_time,[2],27.2 min
C=C1CC[C@@H]2[C@]3(C)COC(C)(C)O[C@@H]3CC[C@@]2(C)[C@@H]1C/C=C1/C(=O)OC[C@H]1OC(=O)CCl,CC50,HEK293 [1],19 µM
same,LC50,Vero,42 µM
COc1cc([C@@H]2c3cc4c(cc3[C@@H](O[C@@H]3O[C@@H]5CO[C@@H](C)O[C@H]5[C@H](O)[C@H]3O)[C@H]3COC(=O)[C@H]23)OCO4)cc(OC)c1O [ETOPOSIDE],CC50,HEK293 [1],18 µM
same,LC50,Vero,28 µM
C=C1CC[C@@H]2[C@](C)(CO)[C@H](O)CC[C@@]2(C)[C@@H]1C/C=C1/C(=O)OC[C@H]1O [ANDROGRAPHOLIDE],CC50,HEK293 [1],25 µM
same,LC50,Vero,< 40 µM
same,CC50,MCF7,16 µM
same,LC50,[3],> 40 µM
same,Activity,HEK293 [4],Active
same,Activity,HEK293 [5],Active
same,Activity,HEK293 [6],Active
same,Activity,HEK293 [7],Active
same,Activity,HEK293 [8],Active
same,Activity,HEK293 [9],Active
same,Activity,HEK293 [10],inactive
same,Activity,HEK293 [11],inactive
same,Activity,HEK293 [12],inactive
same,Activity,HEK293 [13],inactive
same,Activity,HEK293 [14],inactive
C[C@]1(CO)[C@H]2CC[C@@]3(CO3)[C@@H](C/C=C3/C(=O)OC[C@H]3OC(=O)CI)[C@]2(C)CC[C@H]1O,Activity,HEK293 [15],Active
same,Activity,HEK293 [16],Active
same,Activity,HEK293 [17],Dose-dependent effect
same,CC50,HEK293 [1],12 µM
same,LC50,Vero,30 µM
same,CC50,MCF7,7 µM
same,LC50,[3],> 40 µM
same,Retention_time,[2],31.4 min
same,Activity,HEK293 [18],62.05%
same,Activity,HEK293 [19],77.99%
same,Activity,HEK293 [20],79.55%
same,Activity,HEK293 [21],92.93%
same,Activity,HEK293 [22],25.38%
same,Activity,HEK293 [23],15.61%
same,Activity,HEK293 [24],14.98%
same,Activity,HEK293 [25],5.37%
same,Activity,HEK293 [26],9.87%
same,Activity,HEK293 [27],4.98%
same,Activity,HEK293 [28],4.63%
same,Activity,HEK293 [29],1.18%
same,Activity,HEK293 [30],2.7%
same,Activity,HEK293 [31],1.41%
same,Activity,HEK293 [32],1.31%
same,Activity,HEK293 [33],0.52%
same,fold change (FC),HEK293 [34],>6
same,Activity,HEK293 [4],Active
same,inhibition,[35],Dose-dependent effect
same,fold change (FC),[36],5
same,Activity,HEK293 [5],Active
same,Activity,HEK293 [6],Active
same,Activity,HEK293 [7],Active
same,Activity,HEK293 [8],Active
same,Activity,HEK293 [9],Active
same,Activity,HEK293 [10],inactive
same,Activity,HEK293 [11],inactive
same,Activity,HEK293 [12],inactive
same,Activity,HEK293 [13],inactive
same,Activity,HEK293 [14],inactive
same,Activity,[37],Active
C[C@]1(CO)[C@H]2CC[C@@]3(CO3)[C@@H](C/C=C3/C(=O)OC[C@H]3OC(=O)CBr)[C@]2(C)CC[C@H]1O,CC50,HEK293 [1],16 µM
same,LC50,Vero,29 µM
same,Retention_time,[2],27.8 min
